EWS-Fli block = EWS/Fli transcriptional activity inhibition | A673 NR0B1-luciferase reporter, viability-normalised | inhibition, % at 12.6 µM | 350,000 tested, 0.67% active;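 active means mean inhibition of at least 50% after viability correction, with every replicate also passing that limit; inconclusive means mean reaches 50% but only one of two replicates passes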;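 further: firefly luciferase signal divided by Alamar Blue viability fluorescence both relative to DMSO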
TROY NFkB inh = inhibitors of TROY-dependent NF-kB signaling. Q293 LMP1-TROYcd NF-kB luciferase reporter, 4 h. inhibition, % at 10 µM. 360,000 tested, 0.98% active. AID 1347056;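 active means compounds whose plate-normalised and pattern-corrected inhibition of the luciferase reporter signal at the single screening dose is 50% or more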
TWEAK Fn14 block = TWEAK-Fn14 signaling inhibition; TWEAK-stimulated Fn14 reporter cells, luciferase luminescence, 8 h; inhibition, % at 10 µM; 360,000 tested, 2% active; AID 1159606; in the data active means inhibition above about 50%
FN deposit inh = fibronectin deposition inhibition | AH1F fibroblasts, Alexa488-fibronectin deposition fluorescence, overnight | inhibition, % at 12.6 µM | 350,000 tested, 0.086% active;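 active means mean inhibition across replicates of 30% or more, regardless of how many single replicates reach that level; inconclusive means mean under 30% yet at least half of replicates reach 30%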
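Assay system: AH1F fibroblasts / Quantity: 10000 cells per well / Medium: DMEM plus 2% serum, read in PBS / Reagent: labelled fibronectin 24 nM / Dosing: single dose, pinned / Times: 1 h cell attachment, overnight exposure to compound and label / Signal: fluorescence, ex 485 nm, em 525 nm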
LGR2 inh = blocks bursicon-induced cAMP signaling via Drosophila LGR2; HEK293 LGR2, CRE-luciferase, bursicon-stimulated, 4 h; inhibition, % at 9.99 µM; 380,000 tested, 0.35% active; AID 720647;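 active means drop in luminescence signal, shown as inhibition above about 50% in the replicate tests, limit read from the data, passing the limit was not always enough; inconclusive means probably only some replicates passing the limit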;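 further: agonist challenge used bursicon conditioned medium at about half maximal strength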
XiGFP reactiv = activators of X-chromosome reactivation in mouse fibroblasts; XiGFP mouse fibroblasts, % GFP-positive cells imaging, 3 d; cells co-treated with 5-aza-dC sensitizer; scaled so ellipticine positive control = 100%; activation, % at 7.58 µM; 360,000 tested, 0.055% active; AID 743238;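 active means mean normalized replicate activation at least 10% and every replicate at or above 10%; inconclusive means only one of the two criteria met; inactive means mean below 10% and not all replicates reach 10%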
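assay system = SV40-immortalized XiGFP fibroblast cells, line 68-5-11 | buffer or medium = DMEM plus 5-aza-dC sensitizer | doses = single-point pinned compound dosing | times = 3-day compound exposure, then 15 min fixation at room temperature | benchmarks = positive control ellipticine, 6 µM final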
Hits are given with their value; – = inactive; ? = inconclusive; · = no result given. Rows were chosen to be rich in hits. Some 2.3% of all compounds tested hit in one or more screens of this group.

SMILES	EWS-Fli block	TROY NFkB inh	TWEAK Fn14 block	FN deposit inh	LGR2 inh	XiGFP reactiv
O=C(O)[C@H]1[C@H](CO)[C@H]2Cn3c(ccc(-c4ccccc4)c3=O)[C@@H]1N2C(=O)C1CCCCC1	–	·	·	·	–	–
CCN1/C(=C/C=C/C2=[N+](CC)c3ccccc3C2(C)C)C(C)(C)c2ccccc21	59.1	66.2	81.6	–	54.5	–
CCOC(=O)[C@]12Cc3cc(C)ccc3[C@H]1N(C1CCCCC1)C(=O)c1ccccc12	–	–	68.6	–	64.4	–
COCCCNC(=O)c1c(N)n(Cc2ccco2)c2nc3ccccc3nc12	–	–	–	–	–	–
CCCNC(=O)c1c(N)n(Cc2ccc3c(c2)OCO3)c2nc3ccccc3nc12	·	57.5	–	·	·	·
COc1ccc(NC2Oc3cc4c(cc3C(c3cc(OC)c(OC)c(OC)c3)C2C)OCO4)cc1 (stereo not given)	54.1	–	–	–	–	–
Cc1ccc(C[n+]2c(-c3ccc(C)cc3)cc(-c3ccc(C)cc3)cc2-c2ccc(C)cc2)cc1	·	–	92.5	·	·	·
COC(=O)[C@H]1[C@H](CO)[C@H]2Cn3c(ccc(-c4ccccc4F)c3=O)[C@@H]1N2	–	·	·	·	–	–
CC(C)CCNC(=O)c1c(N)n(Cc2ccc3c(c2)OCO3)c2nc3ccccc3nc12	·	59.7	–	–	·	·
COc1ccc(/C=C/C(=O)c2c(O)n(CCC3=CCCCC3)c(=O)[nH]c2=O)cc1	–	–	–	·	–	–
CC=Cc1ccc2n(c1=O)C[C@@H]1[C@@H](CO)[C@H](C(=O)OC)[C@H]2N1S(=O)(=O)c1cccc(C)c1 (mixture of isomers)	–	·	·	·	–	–
COC(=O)[C@H]1[C@H](CO)[C@H]2Cn3c(ccc(-c4ccccc4F)c3=O)[C@@H]1N2Cc1ccccc1	–	·	·	·	–	–
CCOC(=O)CC(NC(=O)C(Cc1ccc(N(CCCl)CCCl)cc1)NC(C)=O)C(=O)OCC (stereo not given)	67.8	–	–	–	–	–
O=C1CNC[C@@H]2[C@@H](c3ccc(Br)cc3)[C@@H](CO)N12	–	·	·	–	–	–
CCOC(=O)[C@]12Cc3cc(Cl)ccc3[C@H]1N(C1CCCCC1)C(=O)c1cc(OC)ccc12	67.6	63.1	101.9	–	100.9	–
O=C(O)[C@@H]1[C@@H](CO)[C@@H]2Cn3c(ccc(-c4ccccc4)c3=O)[C@H]1N2C(=O)C1CCCCC1	–	·	·	·	–	–
CCCC[C@@H](C)C[C@@H](C)C(=O)N(C)[C@@H](CC(C)C)C(=O)N[C@H](C(=O)N(C)[C@H](C(=O)N1C[C@@H](O)C[C@H]1C(=O)N1C(=O)C=C[C@@H]1C)C(C)C)C(C)OC(C)=O (stereo not given in full)	·	–	51.5	·	·	·
COc1cc2cc(C(=O)N3CC(COS(C)(=O)=O)c4ccc(O)cc43)[nH]c2c(OC)c1OC (stereo not given)	·	72.4	108.0	·	·	·
O=c1oc2ccccc2c(O)c1C(c1ccc([N+](=O)[O-])cc1)c1c(O)c2ccccc2oc1=O	–	–	–	–	·	–
O=C(Cc1ccccn1)N1CCCCN2[C@H](CO)[C@@H](c3ccc(C#Cc4ccccc4)cc3)[C@@H]2C1	–	·	·	·	–	–
O=C(O)[C@@H]1[C@@H](CO)[C@@H]2Cn3c(cccc3=O)[C@H]1N2C(=O)c1ccccc1	–	·	·	·	–	–
CC(C)CNC(=O)c1c(N)n(Cc2ccc3c(c2)OCO3)c2nc3ccccc3nc12	·	63.2	–	–	·	·
CC(=O)N1C[C@@H]2C(c3ccc(Br)cc3)[C@H](C1)N2CC1CC1 (stereo not given in full)	·	·	·	–	·	–
C/C=C/c1ccc([C@@H]2[C@@H](CO)N3CCCCN(C(=O)Cc4cccnc4)C[C@@H]23)cc1	–	·	·	–	–	–
CCOC(=O)[C@]12Cc3cc(Cl)ccc3[C@H]1N(C)C(=O)c1cc(OC)ccc12	–	–	–	–	?	–
SMILES	EWS-Fli block	TROY NFkB inh	TWEAK Fn14 block	FN deposit inh	LGR2 inh	XiGFP reactiv
O=C(O)[C@@H]1[C@@H](CO)[C@@H]2Cn3c(ccc(-c4ccncc4)c3=O)[C@H]1N2C(=O)C1CC1	–	·	·	·	–	–
COCc1cc(OC(=O)N(C)C)nc2c1c(C)nn2C	–	56.8	–	–	–	–
COc1cc(/C=N/n2cnnc2)ccc1OC(=O)N(C)C	–	–	–	·	–	·
CCOC(=O)[C@]12Cc3cc(C)ccc3[C@H]1N(Cc1ccccc1)C(=O)c1cc(OC)ccc12	–	–	–	–	–	–
CCOC(=O)[C@]12Cc3ccc(C)cc3[C@H]1N(C1CCCCC1)C(=O)c1cc(OC)ccc12	?	–	101.2	–	54.7	–
CN(C)C(=O)O/N=C(\N)COc1ccc(C(C)(C)C)cc1	56.8	–	–	–	–	–
CCOC(=O)[C@]12Cc3cc(OC)ccc3[C@H]1N(C)C(=O)c1cc(OC)ccc12	–	–	–	–	?	–
COCCOC(=O)c1c(N)n(Cc2ccc(OC)cc2)c2nc3ccccc3nc12	·	60.6	–	·	·	·
O=C(/C=C/c1ccc2c(c1)OCO2)c1c(O)n(CCC2=CCCCC2)c(=O)[nH]c1=O	–	–	51.4	–	·	–
CC(C)c1ccc(C(c2c(O)c3ccccc3oc2=O)c2c(O)c3ccccc3oc2=O)cc1	–	68.5	–	–	–	–
COc1cc2c(cc1/C=C/[N+](=O)[O-])OCO2	–	61.5	63.7	–	103.1	–
CC(C)CNC(=O)c1c(N)n(Cc2ccco2)c2nc3ccccc3nc12	·	–	–	·	·	·
COC(=O)C1CN(C#N)N(c2ccc(Cl)cc2)C12c1ccccc1-c1ccccc12 (stereo not given)	·	90.0	91.8	·	99.6	·
O=C(Cc1ccncc1)N1CCCCN2[C@H](CO)[C@H](c3ccc(-c4ccncc4)cc3)[C@@H]2C1	·	·	·	·	–	–
COc1ccccc1CN1[C@H](CO)[C@@H](c2ccccc2)C12CN(C(=O)Cc1ccccc1)C2	–	·	·	–	–	–
COc1cc(/C=C/[N+](=O)[O-])ccc1OC(=O)c1cccnc1	56.2	65.9	–	–	·	–
C[C@H]1[C@@H](OS(=O)(=O)O)C[C@@H]2C[C@H]([C@@H](O)c3cc(=O)[nH]c(=O)[nH]3)NC3=NC[C@H]1N32	·	–	59.6	·	·	·
CCC(C)(O)C(=O)OC1C(=O)OC2CC3C(C)=CC(O)C(O)C3(C)C3C4(O)OCC23C1C(C)C4O (stereo not given)	–	–	91.8	·	–	·
CN1CCN(c2cccc3c2C(=O)c2ccccc2C3=O)CC1	–	63.6	54.6	–	–	–
CC(C)NC(=O)N1C[C@@H]2C(c3ccc(Br)cc3)[C@H](C1)N2CC1CC1 (stereo not given in full)	·	·	·	–	·	–
COc1ccccc1OCC(=O)Nc1ccc(Cl)cc1C(=O)c1ccccc1	·	–	107.4	–	–	·
O=C1CNC[C@@H]2[C@H](c3ccc(Br)cc3)[C@@H](CO)N12	–	·	·	–	–	–

Screens: PubChem, several laboratories
